Experimental data reported in ChEMBL document CHEMBL1152649, “Synthesis, cytotoxicity and human telomerase inhibition activities of a series of 1,2-heteroannelated anthraquinones and anthra[1,2-d]imidazole-6,11-dione homologues” (2009).

Key:
U-251 = assay: Antiproliferative activity against human U251 cells assessed as cell growth at 10 uM; assay type: functional; settings: read-out: Activity
Summary of the method: (§1)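 NCI 60 cell line panel, single dose (10^-5 M), run per the Developmental Therapeutics Program protocol (one dose mean graph). Each result is the growth percentage of treated cells relative to untreated control cells.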

SW-620 = assay: Antiproliferative activity against human SW620 cells assessed as cell growth at 10 uM; assay type: functional; settings: read-out: Activity; summary of the method: as §1
[1] = Cytotoxicity against human H1299 cells at 10 uM after 48 hrs by MTT assay; assay type: functional; settings: NCI-H1299, 48 h
Summary of the method: (§2)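 H1299 non-small cell lung cancer cells were grown in RPMI 1640 with 10% FBS, penicillin and streptomycin at 37 °C under 5% CO2. About 2 × 10³ cells per well were seeded and left 24 h. Compounds were dissolved fresh in DMSO, diluted into complete medium and applied for 48 h. MTT was then added for 4 h at 37 °C, followed by lysis buffer (20% SDS, 50% DMF) for 16 h, and absorbance was read at 550 nm.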

UO-31 = assay: Antiproliferative activity against human UO31 cells assessed as cell growth at 10 uM; assay type: functional; settings: read-out: Activity; summary of the method: as §1
PC-3 = assay: Antiproliferative activity against human PC3 cells assessed as cell growth at 10 uM; assay type: functional; settings: read-out: Activity
Summary of the method: (§3)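 NCI 60 cell line panel, single-dose screen (10^-5 M) run by the developmental therapeutics program protocol. Results are given as growth percent of treated cells relative to untreated control cells for each line.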

HT-29 = assay: Antiproliferative activity against human HT-29 cells assessed as cell growth at 10 uM; assay type: functional; settings: read-out: Activity; summary of the method: as §3
EKVX = assay: Antiproliferative activity against human EKVX cells assessed as cell growth at 10 uM; assay type: functional; settings: read-out: Activity; summary of the method: as §3
T47D = assay: Antiproliferative activity against human T47D cells assessed as cell growth at 10 uM; assay type: functional; settings: read-out: Activity; summary of the method: as §1
[2] = target: Telomerase reverse transcriptase (Homo sapiens) (UniProt O14746); assay: Inhibition of TERT in human H1299 cells assessed as residual transcriptional activity at 100 uM after 24 hrs by SEAP reporter gene assay; values are per cent of control
Sequence of Telomerase reverse transcriptase (Homo sapiens) (O14746 whole entry): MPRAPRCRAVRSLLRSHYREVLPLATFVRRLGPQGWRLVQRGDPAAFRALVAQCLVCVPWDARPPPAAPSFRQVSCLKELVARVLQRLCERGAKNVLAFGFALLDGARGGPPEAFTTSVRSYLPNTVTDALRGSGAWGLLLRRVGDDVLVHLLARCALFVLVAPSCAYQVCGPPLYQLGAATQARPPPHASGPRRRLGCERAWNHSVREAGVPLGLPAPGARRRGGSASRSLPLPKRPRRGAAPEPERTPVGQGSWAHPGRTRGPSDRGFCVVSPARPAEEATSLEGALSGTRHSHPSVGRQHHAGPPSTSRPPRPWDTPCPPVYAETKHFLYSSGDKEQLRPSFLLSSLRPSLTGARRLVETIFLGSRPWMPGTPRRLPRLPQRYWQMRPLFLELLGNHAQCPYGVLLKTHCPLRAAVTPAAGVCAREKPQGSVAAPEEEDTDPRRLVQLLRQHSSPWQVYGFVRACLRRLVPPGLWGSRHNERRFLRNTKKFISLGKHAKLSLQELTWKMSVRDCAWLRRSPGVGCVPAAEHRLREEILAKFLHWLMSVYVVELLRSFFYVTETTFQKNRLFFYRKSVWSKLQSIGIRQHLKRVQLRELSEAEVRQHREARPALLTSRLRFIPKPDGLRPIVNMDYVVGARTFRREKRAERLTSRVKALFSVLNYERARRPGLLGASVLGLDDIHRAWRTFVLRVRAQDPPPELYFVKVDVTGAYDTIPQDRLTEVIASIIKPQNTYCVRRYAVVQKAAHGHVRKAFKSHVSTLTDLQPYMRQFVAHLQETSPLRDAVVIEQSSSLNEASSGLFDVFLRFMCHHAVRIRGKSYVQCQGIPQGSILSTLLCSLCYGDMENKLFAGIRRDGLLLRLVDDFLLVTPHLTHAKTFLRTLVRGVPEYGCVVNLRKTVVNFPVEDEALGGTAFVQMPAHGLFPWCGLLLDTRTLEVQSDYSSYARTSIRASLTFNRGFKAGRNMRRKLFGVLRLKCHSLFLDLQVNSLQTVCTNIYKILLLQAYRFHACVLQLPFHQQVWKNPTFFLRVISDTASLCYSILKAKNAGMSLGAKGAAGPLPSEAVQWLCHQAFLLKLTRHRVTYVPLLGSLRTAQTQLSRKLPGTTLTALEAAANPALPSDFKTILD

HCC 2998 = assay: Antiproliferative activity against human HCC2998 cells assessed as cell growth at 10 uM; assay type: functional; settings: read-out: Activity; summary of the method: as §3
OVCAR-3 = assay: Antiproliferative activity against human OVCAR-3 cells assessed as cell growth at 10 uM; assay type: functional; settings: read-out: Activity; summary of the method: as §3
SF-295 = assay: Antiproliferative activity against human SF295 cells assessed as cell growth at 10 uM; assay type: functional; settings: read-out: Activity; summary of the method: as §3
SK-MEL-28 = assay: Antiproliferative activity against human SK-MEL-28 cells assessed as cell growth at 10 uM; assay type: functional; settings: read-out: Activity; summary of the method: as §3
OVCAR-8 = assay: Antiproliferative activity against human OVCAR8 cells assessed as cell growth at 10 uM; assay type: functional; settings: read-out: Activity; summary of the method: as §3
UACC-62 = assay: Antiproliferative activity against human UACC62 cells assessed as cell growth at 10 uM; assay type: functional; settings: read-out: Activity; summary of the method: as §1
M14 = assay: Antiproliferative activity against human M14 cells assessed as cell growth at 10 uM; assay type: functional; settings: read-out: Activity; summary of the method: as §3
ACHN = assay: Antiproliferative activity against human ACHN cells assessed as cell growth at 10 uM; assay type: functional; settings: read-out: Activity; summary of the method: as §3
SF-268 = assay: Antiproliferative activity against human SF268 cells assessed as cell growth at 10 uM; assay type: functional; settings: read-out: Activity; summary of the method: as §3
A498 = assay: Antiproliferative activity against human A498 cells assessed as cell growth at 10 uM; assay type: functional; settings: read-out: Activity; summary of the method: as §3
NCI-H322M = assay: Antiproliferative activity against human NCI-H322M cells assessed as cell growth at 10 uM; assay type: functional; settings: read-out: Activity; summary of the method: as §3
SK-MEL-5 = assay: Antiproliferative activity against human SK-MEL-5 cells assessed as cell growth at 10 uM; assay type: functional; settings: read-out: Activity; summary of the method: as §3
786-0 = assay: Antiproliferative activity against human 786-0 cells assessed as cell growth at 10 uM; assay type: functional; settings: read-out: Activity; summary of the method: as §3
NCI/ADR-RES = assay: Antiproliferative activity against human NCI/ADR-RES cells assessed as cell growth at 10 uM; assay type: functional; settings: read-out: Activity; summary of the method: as §3
MOLT-4 = assay: Antiproliferative activity against human MOLT4 cells assessed as cell growth at 10 uM; assay type: functional; settings: read-out: Activity; summary of the method: as §3
SK-OV-3 = assay: Antiproliferative activity against human SKOV3 cells assessed as cell growth at 10 uM; assay type: functional; settings: read-out: Activity; summary of the method: as §3
NCI-H23 = assay: Antiproliferative activity against human NCI-H23 cells assessed as cell growth at 10 uM; assay type: functional; settings: read-out: Activity; summary of the method: as §3
HOP-92 = assay: Antiproliferative activity against human HOP92 cells assessed as cell growth at 10 uM; assay type: functional; settings: read-out: Activity; summary of the method: as §3
CCRF-CEM = assay: Antiproliferative activity against human CCRF-CEM cells assessed as cell growth at 10 uM; assay type: functional; settings: read-out: Activity; summary of the method: as §3
MCF7 = assay: Antiproliferative activity against human MCF7 cells assessed as cell growth at 10 uM; assay type: functional; settings: read-out: Activity; summary of the method: as §3
OVCAR-4 = assay: Antiproliferative activity against human OVCAR4 cells assessed as cell growth at 10 uM; assay type: functional; settings: read-out: Activity; summary of the method: as §3
TK-10 = assay: Antiproliferative activity against human TK10 cells assessed as cell growth at 10 uM; assay type: functional; settings: read-out: Activity; summary of the method: as §1
[3] = Cytotoxicity against human H1299 cells at 100 uM after 48 hrs by MTT assay; assay type: functional; settings: NCI-H1299, 48 h; summary of the method: as §2
MDA-MB-231 = assay: Antiproliferative activity against human MDA-MB-231 cells assessed as cell growth at 10 uM; assay type: functional; settings: read-out: Activity; summary of the method: as §3
SNB-75 = assay: Antiproliferative activity against human SNB75 cells assessed as cell growth at 10 uM; assay type: functional; settings: read-out: Activity; summary of the method: as §1
NCI-H522 = assay: Antiproliferative activity against human NCI-H522 cells assessed as cell growth at 10 uM; assay type: functional; settings: read-out: Activity; summary of the method: as §3
LOX IMVI = assay: Antiproliferative activity against human LOXIMVI cells assessed as cell growth at 10 uM; assay type: functional; settings: read-out: Activity; summary of the method: as §3
A549 = assay: Antiproliferative activity against human A549 cells assessed as cell growth at 10 uM; assay type: functional; settings: read-out: Activity; summary of the method: as §3
HCT-15 = assay: Antiproliferative activity against human HCT15 cells assessed as cell growth at 10 uM; assay type: functional; settings: read-out: Activity; summary of the method: as §3
[4] = target: Telomerase reverse transcriptase (Homo sapiens) (UniProt O14746); assay: Inhibition of TERT in human H1299 cells assessed as residual transcriptional activity at 10 uM after 24 hrs by SEAP reporter gene assay; values are per cent of control
NCI-H460 = assay: Antiproliferative activity against human NCI-H460 cells assessed as cell growth at 10 uM; assay type: functional; settings: read-out: Activity; summary of the method: as §3
[5] = Antiproliferative activity against human Hs 578T cells assessed as cell growth at 10 uM; assay type: functional; settings: read-out: Activity; summary of the method: as §3
MDA-MB-435 = assay: Antiproliferative activity against human MDA-MB-435 cells assessed as cell growth at 10 uM; assay type: functional; settings: read-out: Activity; summary of the method: as §3
HCT-116 = assay: Antiproliferative activity against human HCT116 cells assessed as cell growth at 10 uM; assay type: functional; settings: read-out: Activity; summary of the method: as §3
Malme-3M = assay: Antiproliferative activity against human MALME-3M cells assessed as cell growth at 10 uM; assay type: functional; settings: read-out: Activity; summary of the method: as §3
CAKI-1 = assay: Antiproliferative activity against human Caki1 cells assessed as cell growth at 10 uM; assay type: functional; settings: read-out: Activity; summary of the method: as §3
SR = assay: Antiproliferative activity against human SR cells assessed as cell growth at 10 uM; assay type: functional; settings: read-out: Activity; summary of the method: as §1
HL-60(TB) = assay: Antiproliferative activity against human HL-60(TB) cells assessed as cell growth at 10 uM; assay type: functional; settings: read-out: Activity
Summary of the method: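 NCI Developmental Therapeutics Program 60-cell-line one-dose screen at 10^-5 M. Readout is growth percentage of treated cells relative to untreated control cells.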

N#Cc1ccc(-c2nc3ccc4c(c3[nH]2)C(=O)c2ccccc2C4=O)cc1
growth at 10 µM (U-251): 112%
growth at 10 µM (SW-620): 89.4%
viability at 10 µM [1]: 77%
growth at 10 µM (UO-31): 80.4%
growth at 10 µM (PC-3): 109%
growth at 10 µM (HT-29): 86.4%
growth at 10 µM (EKVX): 99.8%
growth at 10 µM (T47D): 85.1%
residual activity [2]: 30%
growth at 10 µM (HCC 2998): 74.7%
growth at 10 µM (OVCAR-3): 111%
growth at 10 µM (SF-295): 120%
growth at 10 µM (SK-MEL-28): 115%
growth at 10 µM (OVCAR-8): 98.9%
growth at 10 µM (UACC-62): 104%
growth at 10 µM (M14): 243%
growth at 10 µM (ACHN): 111%
growth at 10 µM (SF-268): 99.2%
growth at 10 µM (A498): 96.2%
growth at 10 µM (NCI-H322M): 127%
growth at 10 µM (SK-MEL-5): 103%
growth at 10 µM (786-0): 124%
growth at 10 µM (NCI/ADR-RES): 102%
growth at 10 µM (MOLT-4): 87.1%
growth at 10 µM (SK-OV-3): 104%
growth at 10 µM (NCI-H23): 90.9%
growth at 10 µM (HOP-92): 56.2%
growth at 10 µM (CCRF-CEM): 117%
growth at 10 µM (MCF7): 62.7%
growth at 10 µM (OVCAR-4): 101%
growth at 10 µM (TK-10): 180%
viability at 100 µM [3]: 19%
growth at 10 µM (MDA-MB-231): 87.1%
growth at 10 µM (SNB-75): 63.2%
growth at 10 µM (NCI-H522): 141%
growth at 10 µM (LOX IMVI): 101%
growth at 10 µM (A549): 106%
growth at 10 µM (HCT-15): 101%
residual activity [4]: 83%
growth at 10 µM (NCI-H460): 105%
growth at 10 µM [5]: 102%
growth at 10 µM (MDA-MB-435): 113%
growth at 10 µM (HCT-116): 79.8%
growth at 10 µM (Malme-3M): 201%
growth at 10 µM (CAKI-1): 110%
growth at 10 µM (SR): 84.1%
growth at 10 µM (HL-60(TB)): 145%

CN(C)c1ccc(-c2nc3ccc4c(c3[nH]2)C(=O)c2ccccc2C4=O)cc1
growth at 10 µM (U-251): 102%
growth at 10 µM (SW-620): 103%
viability at 10 µM [1]: 62%
growth at 10 µM (UO-31): 75.5%
growth at 10 µM (PC-3): 82.4%
growth at 10 µM (HT-29): 105%
growth at 10 µM (EKVX): 91.9%
growth at 10 µM (T47D): 119%
residual activity [2]: 21%
growth at 10 µM (HCC 2998): 109%
growth at 10 µM (OVCAR-3): 111%
growth at 10 µM (SF-295): 159%
growth at 10 µM (SK-MEL-28): 96.8%
growth at 10 µM (OVCAR-8): 111%
growth at 10 µM (UACC-62): 85.8%
growth at 10 µM (M14): 113%
growth at 10 µM (ACHN): 96.2%
growth at 10 µM (SF-268): 95.4%
growth at 10 µM (A498): 86.1%
growth at 10 µM (NCI-H322M): 94.8%
growth at 10 µM (SK-MEL-5): 93.8%
growth at 10 µM (786-0): 109%
growth at 10 µM (NCI/ADR-RES): 108%
growth at 10 µM (MOLT-4): 101%
growth at 10 µM (SK-OV-3): 202%
growth at 10 µM (NCI-H23): 93.8%
growth at 10 µM (HOP-92): 89.9%
growth at 10 µM (CCRF-CEM): 63.9%
growth at 10 µM (MCF7): 67.4%
growth at 10 µM (OVCAR-4): 98.3%
growth at 10 µM (TK-10): 116%
viability at 100 µM [3]: 22%
growth at 10 µM (MDA-MB-231): 94.4%
growth at 10 µM (SNB-75): 93.1%
growth at 10 µM (NCI-H522): 87.1%
growth at 10 µM (LOX IMVI): 90.5%
growth at 10 µM (A549): 113%
growth at 10 µM (HCT-15): 107%
residual activity [4]: 73%
growth at 10 µM (NCI-H460): 101%
growth at 10 µM [5]: 109%
growth at 10 µM (MDA-MB-435): 106%
growth at 10 µM (HCT-116): 100%
growth at 10 µM (Malme-3M): 110%
growth at 10 µM (CAKI-1): 108%
growth at 10 µM (SR): 118%
growth at 10 µM (HL-60(TB)): 89.7%
